# Assay results published in ChEMBL document CHEMBL1157468, “Design, synthesis, and testing of non-nephrotoxic desazadesferrithiocin polyether analogues” (J Med Chem, 2008).
# How the values were obtained:
# Kidney [1] = test: Biodistribution in Sprague-Dawley rat kidney assessed per gram tissue wet weight at 300 umol/kg, po after 1 hr; type: ADME, organism-based; settings: in vivo
# In short: (§1)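 Male Sprague–Dawley rats (250–350 g) got one 300 µmol/kg dose, po or sc. Vehicle was water or the monosodium salt (free acid plus 1 equiv NaOH). Three rats per time point were euthanized by CO2 at 1, 2 or 4 h. Plasma came from citrated cardiac blood; liver, kidney, heart and pancreas were removed. Drug levels were measured by HPLC with UV detection at 310 nm against linear calibration curves (detection limit 0.25 µM).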
# Kidney [2] = test: Biodistribution in Sprague-Dawley rat kidney assessed per gram tissue wet weight at 300 umol/kg, po after 4 hrs; type: ADME, organism-based; settings: in vivo; in short: as §1
# Pancreas [3] = test: Biodistribution in Sprague-Dawley rat pancreas assessed per gram tissue wet weight at 300 umol/kg, po after 2 hrs; type: ADME, organism-based; settings: in vivo; in short: as §1
# Liver [4] = test: Biodistribution in Sprague-Dawley rat liver assessed per gram tissue wet weight at 300 umol/kg, sc after 2 hrs; type: ADME, organism-based; settings: in vivo
# Plasma [5] = test: Biodistribution in Sprague-Dawley rat plasma at 300 umol/kg, sc after 4 hrs; type: ADME, organism-based; settings: in vivo
# Plasma [6] = test: Biodistribution in Sprague-Dawley rat plasma at 300 umol/kg, po after 2 hrs; type: ADME, organism-based; settings: in vivo; in short: as §1
# Liver [7] = test: Biodistribution in Sprague-Dawley rat liver assessed per gram tissue wet weight at 300 umol/kg, sc after 4 hrs; type: ADME, organism-based; settings: in vivo
# Kidney [8] = test: Biodistribution in Sprague-Dawley rat kidney assessed per gram tissue wet weight at 300 umol/kg, sc after 4 hrs; type: ADME, organism-based; settings: in vivo
# Rattus norvegicus [9] = test: Iron-clearing efficiency in non-iron-overloaded Sprague-Dawley rat bile assessed as iron excretion at 300 umol/kg, po; type: functional
# In short: (§2)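 Male Sprague–Dawley rats (400–450 g), not iron-loaded and bile duct-cannulated, got one dose of 50, 150 or 300 µmol/kg po, or 300 µmol/kg sc. Vehicle was water or the monosodium salt. Bile was collected every 3 h for 24 h and urine at 24 h. Iron was measured by atomic absorption. Efficiency was treated minus control iron excretion, divided by theoretical output (2:1 ligand:iron), as a percent; mean ± SEM.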
# Rattus norvegicus [10] = test: Iron-clearing efficiency in non-iron-overloaded Sprague-Dawley rat at 300 umol/kg, sc after 24 hrs relative to control; type: functional; in short: as §2
# Rattus norvegicus [11] = test: Nephrotoxicity in Sprague-Dawley rat assessed as heavy vacuolized renal tubules at […] for 7 days by renal perfusion studies; type: toxicity, organism-based; settings: in vivo, 168 h, in the assay text read “237 umol/kg” for “273 umol/kg”
# In short: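 Male Sprague–Dawley rats (200–250 g), fasted overnight, got 237 µmol/kg/dose po twice daily (474 µmol/kg/day) for 7 days and were fed about 3 h post-drug. Untreated age-matched rats were controls. One day post-drug, under pentobarbital, kidneys were perfusion-fixed with glutaraldehyde in Tyrode's buffer and embedded in TAAB. 500 nm sections were stained with toluidine blue and examined by light microscopy at 400×.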
# Liver [12] = test: Biodistribution in Sprague-Dawley rat liver assessed per gram tissue wet weight at 300 umol/kg, sc after 1 hr; type: ADME, organism-based; settings: in vivo
# Sapajus apella [13] = test: Iron-clearing efficiency in iron-overloaded Cebus apella at 150 umol/kg, po after 2 days relative to control; type: functional
# In short: (§3)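 Monkeys (Cebus apella, 3.5–4 kg) were iron-loaded to about 500 mg Fe/kg with iv iron dextran and rested at least 60 days. They then got one 150 µmol/kg dose, po or sc. Feces and urine were collected every 24 h from 4 days before to 5 days after dosing, and iron was measured by flame atomic absorption. Efficiency was the 2-day post-drug iron minus the 4-day pre-drug baseline, divided by theoretical output (2:1 ligand:iron); mean ± SEM.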
# Heart [14] = test: Biodistribution in Sprague-Dawley rat heart assessed per gram tissue wet weight at 300 umol/kg, sc after 2 hrs; type: ADME, organism-based; settings: in vivo
# Plasma [15] = test: Biodistribution in Sprague-Dawley rat plasma at 300 umol/kg, po after 1 hr; type: ADME, organism-based; settings: in vivo; in short: as §1
# Pancreas [16] = test: Biodistribution in Sprague-Dawley rat pancreas assessed per gram tissue wet weight at 300 umol/kg, sc after 1 hr; type: ADME, organism-based; settings: in vivo
# Sapajus apella [17] = test: Iron-clearing efficiency in iron-overloaded Cebus apella at 150 umol/kg, sc after 2 days relative to control; type: functional; in short: as §3
# Pancreas [18] = test: Biodistribution in Sprague-Dawley rat pancreas assessed per gram tissue wet weight at 300 umol/kg, sc after 4 hrs; type: ADME, organism-based; settings: in vivo
# Liver [19] = test: Biodistribution in Sprague-Dawley rat liver assessed per gram tissue wet weight at 300 umol/kg, po after 2 hrs; type: ADME, organism-based; settings: in vivo; in short: as §1
# Rattus norvegicus [20] = test: Toxicity in iron-overloaded Sprague-Dawley rat assessed as survival at 119 umol/kg/day, po after 30 days by non-renal perfusion protocol; type: organism-based; settings: in vivo, 720 h
# Plasma [21] = test: Biodistribution in Sprague-Dawley rat plasma at 300 umol/kg, sc after 2 hrs; type: ADME, organism-based; settings: in vivo
# Pancreas [22] = test: Biodistribution in Sprague-Dawley rat pancreas assessed per gram tissue wet weight at 300 umol/kg, po after 1 hr; type: ADME, organism-based; settings: in vivo; in short: as §1
# Heart [23] = test: Biodistribution in Sprague-Dawley rat heart assessed per gram tissue wet weight at 300 umol/kg, sc after 1 hr; type: ADME, organism-based; settings: in vivo
# Heart [24] = test: Biodistribution in Sprague-Dawley rat heart assessed per gram tissue wet weight at 300 umol/kg, po after 4 hrs; type: ADME, organism-based; settings: in vivo; in short: as §1
# Kidney [25] = test: Biodistribution in Sprague-Dawley rat kidney assessed per gram tissue wet weight at 300 umol/kg, sc after 2 hrs; type: ADME, organism-based; settings: in vivo
# Pancreas [26] = test: Biodistribution in Sprague-Dawley rat pancreas assessed per gram tissue wet weight at 300 umol/kg, sc after 2 hrs; type: ADME, organism-based; settings: in vivo
# Heart [27] = test: Biodistribution in Sprague-Dawley rat heart assessed per gram tissue wet weight at 300 umol/kg, po after 2 hrs; type: ADME, organism-based; settings: in vivo; in short: as §1
# Plasma [28] = test: Biodistribution in Sprague-Dawley rat plasma at 300 umol/kg, sc after 1 hr; type: ADME, organism-based; settings: in vivo
# Kidney [29] = test: Biodistribution in Sprague-Dawley rat kidney assessed per gram tissue wet weight at 300 umol/kg, po after 2 hrs; type: ADME, organism-based; settings: in vivo; in short: as §1
# Rattus norvegicus [30] = test: Iron-clearing efficiency in non-iron-overloaded Sprague-Dawley rat bile assessed as iron excretion at 150 umol/kg, po; type: functional; in short: as §2
# Liver [31] = test: Biodistribution in Sprague-Dawley rat liver assessed per gram tissue wet weight at 300 umol/kg, po after 1 hr; type: ADME, organism-based; settings: in vivo; in short: as §1
# Rattus norvegicus [32] = test: Iron-clearing efficiency in non-iron-overloaded Sprague-Dawley rat at 300 umol/kg, po after 24 hrs relative to control; type: functional; in short: as §2
# Liver [33] = test: Biodistribution in Sprague-Dawley rat liver assessed per gram tissue wet weight at 300 umol/kg, po after 4 hrs; type: ADME, organism-based; settings: in vivo; in short: as §1
# Heart [34] = test: Biodistribution in Sprague-Dawley rat heart assessed per gram tissue wet weight at 300 umol/kg, po after 1 hr; type: ADME, organism-based; settings: in vivo; in short: as §1
# Plasma [35] = test: Biodistribution in Sprague-Dawley rat plasma at 300 umol/kg, po after 4 hrs; type: ADME, organism-based; settings: in vivo; in short: as §1
# Kidney [36] = test: Biodistribution in Sprague-Dawley rat kidney assessed per gram tissue wet weight at 300 umol/kg, sc after 1 hr; type: ADME, organism-based; settings: in vivo
# Rattus norvegicus [37] = test: Iron-clearing efficiency in non-iron-overloaded Sprague-Dawley rat at 150 umol/kg, po after 24 hrs relative to control; type: functional; in short: as §2
smiles,measurement,setting,value
C[C@]1(C(=O)O)CSC(c2ccc(O)cc2O)=N1 [DEFERITRIN],Drug uptake,Kidney [1],208 nmol/g
same,Drug uptake,Kidney [2],61 nmol/g
same,Drug uptake,Pancreas [3],9 nmol/g
same,Drug uptake,Liver [4],48 nmol/g
same,Drug uptake,Plasma [5],2 nmol/g
same,Drug uptake,Plasma [6],8 nmol/g
same,Drug uptake,Liver [7],25 nmol/g
same,Drug uptake,Kidney [8],27 nmol/g
same,Activity,Rattus norvegicus [9],>98%
same,Activity,Rattus norvegicus [10],1.1%
same,Activity,Rattus norvegicus [11],Toxic
same,Drug uptake,Liver [12],80 nmol/g
same,Activity,Sapajus apella [13],16.8%
same,Drug uptake,Heart [14],5 nmol/g
same,Drug uptake,Plasma [15],31 nmol/g
same,Drug uptake,Pancreas [16],28 nmol/g
same,Activity,Sapajus apella [17],15.9%
same,Drug uptake,Pancreas [18],6 nmol/g
same,Drug uptake,Liver [19],73 nmol/g
same,Activity,Rattus norvegicus [20],Non-toxic
same,Drug uptake,Plasma [21],13 nmol/g
same,Drug uptake,Pancreas [22],13 nmol/g
same,Drug uptake,Heart [23],13 nmol/g
same,Drug uptake,Heart [24],3 nmol/g
same,Drug uptake,Kidney [25],97 nmol/g
same,Drug uptake,Pancreas [26],6 nmol/g
same,Drug uptake,Heart [27],5 nmol/g
same,Drug uptake,Plasma [28],34 nmol/g
same,Drug uptake,Kidney [29],100 nmol/g
same,Activity,Rattus norvegicus [30],>98%
same,Drug uptake,Liver [31],131 nmol/g
same,Activity,Rattus norvegicus [32],1.1%
same,Drug uptake,Liver [33],44 nmol/g
same,Drug uptake,Heart [34],8 nmol/g
same,Drug uptake,Plasma [35],5 nmol/g
same,Drug uptake,Kidney [36],179 nmol/g
same,Activity,Rattus norvegicus [37],1.5%
